From article PMC5114172 (Journal of applied toxicology : JAT, 2016)

What was measured:
PBMCs plus Granulocytes = experiment: IL-1β secretion assay; format: cell-based, human; conditions: for Interleukin 1 beta secreted: PBMCs plus Granulocytes
In short: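 NK cells, MD-PBMCs, PBMCs or granulocytes (1.5 million/mL) or PBMC+granulocytes (0.75 million/mL each), per donor, exposed 24 h, 48 h or 6 days to 0.05–5 μM test compound diluted from DMSO stock, with DMSO controls. Supernatants kept at −70 °C. IL-1β by sandwich ELISA: HRP detection antibody, acid-stopped substrate, A450 against standards. Detection limit 3 pg/mL; triplicates; ANOVA then t test versus control, p<0.05.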

MD-PBMCs = experiment: IL-1β secretion; format: cell-based, human; conditions: donor F240, 24 h

## CCC[CH2][Sn][CH2]CCC [DBT, Dibutyltin]
PBMCs plus Granulocytes; donor F148, 24 h, 0.05 μM DBT
  Interleukin 1 beta secreted: 4217 ± 397 pg/mL
PBMCs plus Granulocytes; donor F148, 24 h, 0.1 μM DBT
  Interleukin 1 beta secreted: 3060 ± 191 pg/mL
PBMCs plus Granulocytes; donor F148, 24 h, 0.25 μM DBT
  Interleukin 1 beta secreted: 3344 ± 212 pg/mL
PBMCs plus Granulocytes; donor F148, 24 h, 0.5 μM DBT
  Interleukin 1 beta secreted: 7275 ± 2061 pg/mL
PBMCs plus Granulocytes; donor F148, 24 h, 1 μM DBT
  Interleukin 1 beta secreted: 2011 ± 148 pg/mL
PBMCs plus Granulocytes; donor F148, 24 h, 2.5 μM DBT
  Interleukin 1 beta secreted: 736 ± 552 pg/mL
PBMCs plus Granulocytes; donor F148, 24 h, 5 μM DBT
  Interleukin 1 beta secreted: 197 ± 78 pg/mL
PBMCs plus Granulocytes; donor F148, 48 h, 0.05 μM DBT
  Interleukin 1 beta secreted: 646 ± 25 pg/mL
PBMCs plus Granulocytes; donor F148, 48 h, 0.1 μM DBT
  Interleukin 1 beta secreted: 864 ± 11 pg/mL
PBMCs plus Granulocytes; donor F148, 48 h, 0.25 μM DBT
  Interleukin 1 beta secreted: 1017 ± 76 pg/mL
PBMCs plus Granulocytes; donor F148, 48 h, 0.5 μM DBT
  Interleukin 1 beta secreted: 1191 ± 200 pg/mL
PBMCs plus Granulocytes; donor F148, 48 h, 1 μM DBT
  Interleukin 1 beta secreted: 491 ± 26 pg/mL
PBMCs plus Granulocytes; donor F148, 6 day, 0.5 μM DBT
  Interleukin 1 beta secreted: 3 ± 1 pg/mL
PBMCs plus Granulocytes; donor F154, 24 h, 0.05 μM DBT
  Interleukin 1 beta secreted: 1364 ± 181 pg/mL
PBMCs plus Granulocytes; donor F154, 24 h, 0.1 μM DBT
  Interleukin 1 beta secreted: 1059 ± 141 pg/mL
PBMCs plus Granulocytes; donor F154, 24 h, 0.25 μM DBT
  Interleukin 1 beta secreted: 835 ± 38 pg/mL
PBMCs plus Granulocytes; donor F154, 24 h, 0.5 μM DBT
  Interleukin 1 beta secreted: 538 ± 33 pg/mL
PBMCs plus Granulocytes; donor F154, 24 h, 1 μM DBT
  Interleukin 1 beta secreted: 386 ± 157 pg/mL
PBMCs plus Granulocytes; donor F154, 48 h, 0.05 μM DBT
  Interleukin 1 beta secreted: 358 ± 88 pg/mL
PBMCs plus Granulocytes; donor F154, 48 h, 0.1 μM DBT
  Interleukin 1 beta secreted: 346 ± 40 pg/mL
PBMCs plus Granulocytes; donor F154, 48 h, 0.25 μM DBT
  Interleukin 1 beta secreted: 372 ± 47 pg/mL
PBMCs plus Granulocytes; donor F154, 48 h, 0.5 μM DBT
  Interleukin 1 beta secreted: 372 ± 24 pg/mL
PBMCs plus Granulocytes; donor F154, 48 h, 1 μM DBT
  Interleukin 1 beta secreted: 322 ± 11 pg/mL
PBMCs plus Granulocytes; donor F154, 48 h, 2.5 μM DBT
  Interleukin 1 beta secreted: 321 ± 35 pg/mL
PBMCs plus Granulocytes; donor F154, 48 h, 5 μM DBT
  Interleukin 1 beta secreted: 321 ± 20 pg/mL
PBMCs plus Granulocytes; donor F154, 6 day, 0.05 μM DBT
  Interleukin 1 beta secreted: 65 ± 34 pg/mL
PBMCs plus Granulocytes; donor F154, 6 day, 0.1 μM DBT
  Interleukin 1 beta secreted: 31 ± 16 pg/mL
PBMCs plus Granulocytes; donor F154, 6 day, 0.25 μM DBT
  Interleukin 1 beta secreted: 8 ± 1 pg/mL
PBMCs plus Granulocytes; donor F154, 6 day, 0.5 μM DBT
  Interleukin 1 beta secreted: 11 ± 0 pg/mL
PBMCs plus Granulocytes; donor F154, 6 day, 1 μM DBT
  Interleukin 1 beta secreted: 10 ± 0 pg/mL
PBMCs plus Granulocytes; donor F154, 6 day, 2.5 μM DBT
  Interleukin 1 beta secreted: 3 ± 0 pg/mL
PBMCs plus Granulocytes; donor F159, 24 h, 0.05 μM DBT
  Interleukin 1 beta secreted: 438 ± 18 pg/mL
PBMCs plus Granulocytes; donor F159, 24 h, 0.1 μM DBT
  Interleukin 1 beta secreted: 375 ± 28 pg/mL
PBMCs plus Granulocytes; donor F159, 24 h, 0.25 μM DBT
  Interleukin 1 beta secreted: 648 ± 18 pg/mL
PBMCs plus Granulocytes; donor F159, 24 h, 0.5 μM DBT
  Interleukin 1 beta secreted: 620 ± 40 pg/mL
PBMCs plus Granulocytes; donor F159, 24 h, 1 μM DBT
  Interleukin 1 beta secreted: 617 ± 74 pg/mL
PBMCs plus Granulocytes; donor F159, 24 h, 2.5 μM DBT
  Interleukin 1 beta secreted: 87 ± 12 pg/mL
PBMCs plus Granulocytes; donor F159, 48 h, 0.05 μM DBT
  Interleukin 1 beta secreted: 109 ± 93 pg/mL
PBMCs plus Granulocytes; donor F159, 48 h, 0.1 μM DBT
  Interleukin 1 beta secreted: 48 ± 8 pg/mL
PBMCs plus Granulocytes; donor F159, 48 h, 0.25 μM DBT
  Interleukin 1 beta secreted: 141 ± 16 pg/mL
PBMCs plus Granulocytes; donor F159, 48 h, 0.5 μM DBT
  Interleukin 1 beta secreted: 226 ± 16 pg/mL
PBMCs plus Granulocytes; donor F159, 48 h, 1 μM DBT
  Interleukin 1 beta secreted: 311 ± 39 pg/mL
PBMCs plus Granulocytes; donor F159, 48 h, 2.5 μM DBT
  Interleukin 1 beta secreted: 505 ± 54 pg/mL
PBMCs plus Granulocytes; donor F159, 48 h, 5 μM DBT
  Interleukin 1 beta secreted: 192 ± 15 pg/mL
PBMCs plus Granulocytes; donor F159, 6 day, 0.05 μM DBT
  Interleukin 1 beta secreted: 3 ± 2 pg/mL
PBMCs plus Granulocytes; donor F159, 6 day, 0.1 μM DBT
  Interleukin 1 beta secreted: 3 ± 2 pg/mL
PBMCs plus Granulocytes; donor F159, 6 day, 0.5 μM DBT
  Interleukin 1 beta secreted: 5 ± 1 pg/mL
PBMCs plus Granulocytes; donor F159, 6 day, 1 μM DBT
  Interleukin 1 beta secreted: 5 ± 1 pg/mL
PBMCs plus Granulocytes; donor F159, 6 day, 2.5 μM DBT
  Interleukin 1 beta secreted: 7 ± 1 pg/mL
PBMCs plus Granulocytes; donor F173, 24 h, 0.05 μM DBT
  Interleukin 1 beta secreted: 150 ± 26 pg/mL
PBMCs plus Granulocytes; donor F173, 24 h, 0.1 μM DBT
  Interleukin 1 beta secreted: 168 ± 34 pg/mL
PBMCs plus Granulocytes; donor F173, 24 h, 0.25 μM DBT
  Interleukin 1 beta secreted: 146 ± 12 pg/mL
PBMCs plus Granulocytes; donor F173, 24 h, 0.5 μM DBT
  Interleukin 1 beta secreted: 165 ± 13 pg/mL
PBMCs plus Granulocytes; donor F173, 24 h, 1 μM DBT
  Interleukin 1 beta secreted: 632 ± 19 pg/mL
PBMCs plus Granulocytes; donor F173, 24 h, 2.5 μM DBT
  Interleukin 1 beta secreted: 287 ± 22 pg/mL
PBMCs plus Granulocytes; donor F173, 24 h, 5 μM DBT
  Interleukin 1 beta secreted: 140 ± 10 pg/mL
PBMCs plus Granulocytes; donor F173, 48 h, 0.05 μM DBT
  Interleukin 1 beta secreted: 57 ± 35 pg/mL
PBMCs plus Granulocytes; donor F173, 48 h, 0.1 μM DBT
  Interleukin 1 beta secreted: 17 ± 2 pg/mL
PBMCs plus Granulocytes; donor F173, 48 h, 0.25 μM DBT
  Interleukin 1 beta secreted: 42 ± 6 pg/mL
PBMCs plus Granulocytes; donor F173, 48 h, 0.5 μM DBT
  Interleukin 1 beta secreted: 32 ± 1 pg/mL
PBMCs plus Granulocytes; donor F173, 48 h, 1 μM DBT
  Interleukin 1 beta secreted: 160 ± 2 pg/mL
PBMCs plus Granulocytes; donor F173, 48 h, 2.5 μM DBT
  Interleukin 1 beta secreted: 124 ± 3 pg/mL
PBMCs plus Granulocytes; donor F173, 48 h, 5 μM DBT
  Interleukin 1 beta secreted: 63 ± 1 pg/mL
PBMCs plus Granulocytes; PBMCs+granulocytes, 24 h, across donors
  average of the maximum fold increase in IL-β secretion: 3.8 fold
PBMCs plus Granulocytes; PBMCs+granulocytes, donor F159, 24 h, 0.25 μM DBT
  fold increase in IL-1β secretion: 1.9 fold
PBMCs plus Granulocytes; PBMCs+granulocytes, donor F159, 24 h, 0.5 μM DBT
  fold increase in IL-1β secretion: 1.8 fold
PBMCs plus Granulocytes; PBMCs+granulocytes, donor F159, 24 h, 1 μM DBT
  fold increase in IL-1β secretion: 1.8 fold
PBMCs plus Granulocytes; PBMCs+granulocytes, donor F159, 48 h, 0.25 μM DBT
  fold increase in IL-1β secretion: 35 fold
PBMCs plus Granulocytes; PBMCs+granulocytes, donor F159, 48 h, 0.5 μM DBT
  fold increase in IL-1β secretion: 56 fold
PBMCs plus Granulocytes; PBMCs+granulocytes, donor F159, 48 h, 1 μM DBT
  fold increase in IL-1β secretion: 77 fold
MD-PBMCs; 0.05 μM DBT + Caspase-1 inhibitor II 50 μM
  Interleukin 1 beta secreted: 337 ± 7 pg/mL
MD-PBMCs; 0.05 μM DBT + U0126 50 μM
  Interleukin 1 beta secreted: 1840 ± 95 pg/mL
MD-PBMCs; 0.05 μM DBT, absence of MEK inhibitor
  fold increase in IL-1β secretion: 1.6 fold
MD-PBMCs; 0.05 μM DBT, no inhibitor (CI experiment)
  Interleukin 1 beta secreted: 757 ± 17 pg/mL
MD-PBMCs; 0.05 μM DBT, no inhibitor (U0126 experiment)
  Interleukin 1 beta secreted: 772 ± 54 pg/mL
